Reference: paper PMC12412049 (Journal of controlled release : official journal of the …, 2025)

Columns and labels:
U87MG cells [1] = experiment: In vitro uptake in U87MG cells; assay type: cell-based, human; details: for Uptake percentage dose (%AD), total / Uptake %AD, intracellular: mean ± SD; for Uptake %AD, intracellular: internalized fraction (1 M NaOH lysis); for Share of radioactivity internalized by cells: after co-incubation 4 h
U87MG tumor [2] = experiment: In vivo radiotherapy in U87MG tumor-bearing mice; details: for Median survival: U87MG glioma-bearing mice; for Median survival / Tumor weight at the end of the treatment / Tumor volume: 66.6 MBq; for Tumor weight at the end of the treatment / Tumor volume: U87MG tumor-bearing mice, mean ± SD; for Tumor weight at the end of the treatment: 20 days post-treatment, n = 5/group
U87MG cells [3] = experiment: CCK-8 cell viability of U87MG cells with radiolabeled compounds; details: 0.1 and 0.2 MBq
Critical micelle = assay type: physicochemical; details: pyrene fluorescent probe, tangent method; DP1R 0.1-100 μM, each with 1 mM GSH
[4] = TEM morphology of self-assembled peptide; assay type: physicochemical
Method in brief: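 Peptide was dissolved in water above its CMC, with or without 1 mM GSH added to mimic intracellular reducing conditions. Samples were incubated 10 min, applied to copper grids and air-dried overnight. Particle morphology and size were imaged by TEM, with size given as mean ± SD.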

[5] = DLS hydrodynamic diameter and zeta potential; assay type: physicochemical; details: mean ± SD
U87MG cells [6] = experiment: Intracellular GSH content measurement; assay type: cell-based, human; details: 24 h co-incubation
Method in brief: (§1)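 U87MG cells were seeded at 2 × 10^5 cells/well and grown 24 h at 37°C. They were then exposed 24 h in serum-free medium to PBS or to unlabeled or 64Cu-labeled peptide conjugate at 0, 25, 50 or 100 μM. Cells were PBS-washed, trypsinized, pelleted at 3000 rpm for 3 min and washed. Intracellular GSH (GSH/GSSG) and ROS were read with commercial kits. Values are mean ± SD.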

U87MG cells [7] = experiment: Intracellular ROS level assay; assay type: cell-based, human; details: 24 h co-incubation
Method in brief: as §1

U87MG tumor [8] = experiment: PET imaging in U87MG tumor-bearing mice; details: mouse, in vivo; for Tumor uptake (PET ROI analysis): iv, 7.4 MBq
MCF-7 tumor [9] = system: MCF-7 tumor; design: species or system mice; details: mouse, in vivo
U87MG tumor [10] = experiment: Biodistribution study in U87MG tumor-bearing mice; details: mouse, in vivo
MCF-7 tumor [11] = system: MCF-7 tumor; design: species or system mice; details: mouse, in vivo, 72 h
U87MG tumor [12] = experiment: Tumor section staining; assay type: in vivo, mice; details: tumor sections
[13] = 0.05 MBq, 4 h, 37°C, gamma counter
[14] = normalized to stained control (set as 1.0), mean ± SD

[Cl][64Cu][Cl] [[^64Cu]CuCl2, reference compound]
Uptake by U87MG cells (in words) (U87MG cells [1]; 0.05-1 MBq, 4 h): Negligible uptake
Median survival (U87MG tumor [2]): 20 days
Tumor weight at the end of the treatment (U87MG tumor [2]): 2.36 ± 0.35 g
Cytotoxicity against tumor cells (in words) (U87MG cells [3]): Neither 0.1 MBq nor 0.2 MBq free [^64Cu]CuCl2 demonstrated notable cytotoxicity

DOTA-PEP1-c(RGDyK) (head to tail) [DP1R]
Critical micelle concentration (CMC) (Critical micelle): 13.962 µM
Nanostructure formation under TEM ([4]; absence of GSH incubation): no nanostructure formation was observed
Average diameter of micelle-like structures under TEM ([4]; in water above the CMC, 1 mM GSH, 10 min incubation, mean ± SD): approximately 27.55 ± 6.43 nm
Hydrodynamic diameter ([5]; DLS in PBS, after incubation with GSH): 284.28 ± 27.99 nm
Zeta potential ([5]; after incubation with GSH): −36.43 ± 1.89 mV
Zeta potential ([5]; before incubation with GSH): 3.65 ± 0.49 mV
Reduction of intracellular GSH levels (U87MG cells [6]; 25 μM): 17%
Reduction of intracellular GSH levels (U87MG cells [6]; 100 μM): exceeding 52%

[^64Cu]Cu-DOTA-PEP1-c(RGDyK) (head to tail) [[^64Cu]Cu-DP1R]
Uptake %AD relative to the [^64Cu]Cu-DR group (U87MG cells [1]; 0.05 MBq, 4 h): 5.83 times
Uptake percentage dose (%AD), total (U87MG cells [1]; [13]): 9.09 ± 0.48 %AD
Uptake %AD, intracellular (U87MG cells [1]; 0.05 MBq, 4 h): 8.27 ± 0.44 %AD
Share of radioactivity internalized by cells (U87MG cells [1]; 0.05 MBq): 90.98%
Uptake percentage dose (%AD), total (U87MG cells [1]; 0.1 MBq, 4 h): 7.50 ± 0.32 %AD
Effect on intracellular GSH (in words) (U87MG cells [6]): effectively reduce intracellular GSH
Effect on intracellular ROS level (in words) (U87MG cells [7]): enhance the ROS level
Retention index (RI) (U87MG tumor [8]): 21.90% (± 41.29%)
Tumor retention vs. control via PET imaging (U87MG tumor [8]): 2 fold
Tumor uptake (PET ROI analysis) (U87MG tumor [8]; 4 h): 6.90 ± 0.98 %ID/g
Tumor uptake (PET ROI analysis) (U87MG tumor [8]; 72 h): 6.20 ± 1.61 %ID/g
Tumor uptake in MCF-7 subcutaneous tumor model (in words) (MCF-7 tumor [9]): no significant tumor uptake
Blood pool uptake (biodistribution) (U87MG tumor [10]; 72 h): 1.01± 0.5 %ID/g
Kidneys uptake (biodistribution) (U87MG tumor [10]; 72 h): 1.43 ± 0.09 %ID/g
Tumor uptake (biodistribution) (U87MG tumor [10]; 72 h): 7.79 ± 1.08 %ID/g
Tumor uptake (biodistribution) (MCF-7 tumor [11]): 0.47 ± 0.10 %ID/g
Median survival (U87MG tumor [2]): 36 days
Tumor weight at the end of the treatment (U87MG tumor [2]): 0.25 ± 0.03 g
Tumor volume (U87MG tumor [2]; twenty days after injection): 122.20 ± 19.92 mm^3
Tumor volume of PBS group relative to treated group (U87MG tumor [2]; twenty days after injection): 12.1 times
Tumor volume of [^64Cu]Cu-DR group relative to [^64Cu]Cu-DP1R group (U87MG tumor [2]; twenty days after injection): 3.33 times
Apoptotic induction (TUNEL) vs PBS group (U87MG tumor [12]): 101.6 fold
Ki-67 relative expression (proliferative activity) (U87MG tumor [12]; IHC, normalized to stained control (set as 1.0), mean ± SD): 1.35 ± 0.17
ROS relative fluorescence intensity (U87MG tumor [12]; [14]): 7.87 ± 0.70
TUNEL relative fluorescence intensity (apoptosis) (U87MG tumor [12]; [14]): 140.21 ± 24.88
γ-H2AX relative fluorescence intensity (DNA damage) (U87MG tumor [12]; [14]): 59.3 ± 11.49
Decrease in Ki-67 index (U87MG tumor [12]; vs PBS group): 3.1 fold

[^64Cu]Cu-DOTA-PEP2-c(RGDyK) (head to tail) [[^64Cu]Cu-DP2R]
Tumor uptake (PET ROI analysis) (U87MG tumor [8]; 4 h): 5.53 ± 0.36 %ID/g
Tumor uptake (PET ROI analysis) (U87MG tumor [8]; 72 h): 2.93 ± 0.36 %ID/g
Lower 72h tumor retention relative to DP1R probe (U87MG tumor [10]): 58%
Tumor uptake (biodistribution) (U87MG tumor [10]; 72 h): 3.28 ± 0.45 %ID/g

[^64Cu]Cu-DOTA-c(RGDyK) [[^64Cu]Cu-DR]
Uptake percentage dose (%AD), total (U87MG cells [1]; [13]): 1.56 ± 0.78 %AD
Uptake %AD, intracellular (U87MG cells [1]; 0.05 MBq, 4 h): 0.10 ± 0.02 %AD
Share of radioactivity internalized by cells (U87MG cells [1]; 0.05 MBq): 87.82%
Median survival (U87MG tumor [2]): 26 days
Tumor weight at the end of the treatment (U87MG tumor [2]): 0.87 ± 0.03 g
Tumor volume (U87MG tumor [2]; twenty days after injection): 407.00 ± 66.34 mm^3
